Consider 14 compounds from ChEMBL document CHEMBL2062400, “RCAI-84, 91, and 105-108, ureido and thioureido analogs of KRN7000: their synthesis and bioactivity for mouse lymphocytes to produce Th1-biased cytokines” (Bioorg Med Chem, 2012).

Calls of active or inactive are those of the source. The rule behind the calls is not given here.

The test system of assay [1] is Mus musculus. Description: Immunostimulatory activity in C57BL/6J mouse assessed as increase in IFNgamma level at 2 ug, iv upto 24 hrs by ELISA. In kind it is functional, organism-based. In outline: (§1)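 Mice were 8-week C57BL/6J kept under SPF conditions. Glycolipid was dissolved in DMSO (1.0 mg/mL, 80 °C, 30 min), diluted to 200 µg/mL in PBS with 0.5% Tween20, then to 10 µg/mL in PBS. A 200 µL dose (2 µg/mouse) was given iv. Retro-orbital plasma was taken at 3–60 h. IFN-γ was read by ELISA and IL-4 by CBA. Data are mean ± SD of 3 mice, repeated 3 times.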
(In general: An ELISA detects its analyte on a solid surface through an enzyme-linked reagent.)

Assay [2] deals with Mus musculus. Description: Immunostimulatory activity in C57BL/6J mouse assessed as increase in IL4 level at 2 ug, iv by cytometric bead array method. Format: functional, organism-based. In short, it runs like this: as §1
The subject of assay [3] is Mus musculus. Kind of assay: Immunostimulatory activity in C57BL/6J mouse assessed as increase in IL12p70 level at 2 ug, iv from 3 to 12 hrs by cytometric bead array method relative to KRN7000. In kind it is functional, organism-based. In outline:
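Eight-week SPF C57BL/6J mice received 2 µg glycolipid iv (200 µL of 10 µg/mL in PBS, from a DMSO stock diluted in PBS/0.5% Tween20). Plasma was collected from the retro-orbital plexus with heparinized capillaries at 3, 6, 12, 24, 36, 48 and 60 h. IL-12p70 was quantified by cytometric bead array.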

The test system of assay [4] is Mus musculus. Description: Immunostimulatory activity in C57BL/6J mouse assessed as IFNgamma level at 2 ug, iv upto 24 hrs by ELISA relative to KRN7000. Format: functional.
For assay [5], the system named is Mus musculus. Description: Immunostimulatory activity in C57BL/6J mouse assessed as IL4 level at 2 ug, iv by cytometric bead array method relative to KRN7000. Format: functional.
Assay [6] has as its system Mus musculus. Kind of assay: Immunostimulatory activity in C57BL/6J mouse assessed as IFNgamma level at 5 ug, ip at 16 hrs by sandwich ELISA relative to KRN7000. Format: functional.
Assay [7] relates to Mus musculus. Description: Immunostimulatory activity in C57BL/6J mouse assessed as IL4 level at 5 ug, ip at 2 hrs by sandwich ELISA relative to KRN7000. Format: functional.

In the case of `CCCCCCCCCCCCCCCCCCCCCCCCCC(=O)N[C@@H](CO[C@H]1C[C@H](COC)[C@H](O)[C@H](O)[C@H]1O)[C@H](O)[C@H](O)CCCCCCCCCCCCCC`, the outcome in the assay with Mus musculus [1] was Active.
In the case of `CCCCCCCCCCCCCC[C@@H](O)[C@@H](O)[C@H](CO[C@H]1O[C@H](CO)[C@H](O)[C@H](O)[C@H]1O)NC(=O)NCCCCCc1ccccc1`, the result in the assay with Mus musculus [1] and in the assay on Mus musculus [2] was inactive.
On to `CCCCCCCCCCCCCCCCCCCCCCCCCC(=O)N[C@@H](CC[C@H]1O[C@H](CO)[C@H](O)[C@H](O)[C@H]1O)[C@H](O)[C@H](O)CCCCCCCCCCCCCC`, for which, in the assay on Mus musculus [1], the result was Active.
Still for that read-out and setting: for `CCCCCCCCCCCCCCCCCCCCCCCCCC(=O)N[C@@H](CS[C@H]1O[C@H](CO)[C@H](O)[C@H](O)[C@H]1O)[C@H](O)[C@H](O)CCCCCCCCCCCCCC` the value was “inactive”.
On to `CCCCCCCCCCCCCCCCCCCCCCCCNC(=O)N[C@@H](CO[C@H]1O[C@H](CO)[C@H](O)[C@H](O)[C@H]1O)[C@H](O)[C@H](O)CCCCCCCCCCCCCC`, for which the outcome with Mus musculus [1] and in the assay on Mus musculus [3] was Active.
For the compound `CCCCCCCCCCCCCCCCCCCCCCCCCC(=O)N[C@@H](CO[C@H]1O[C@H](CO)[C@H](O)[C@H](O)[C@H]1O)[C@H](O)[C@H](O)CCCCCCCCCCCCCC`, the result in the assay with Mus musculus [2] was Active.
As to `CCCCCCCCCCCCCCCCCC(=O)N[C@@H](CO[C@H]1O[C@H](CO)[C@H](O)[C@H](O)[C@H]1O)[C@H](O)[C@H](O)CCCCCCCCCCCCCC`, the figures for the Activity with Mus musculus [4] and in the assay on Mus musculus [5] were 10% and 40%, respectively.
Consider `CCCCCCCCCCCCCC[C@@H](O)[C@@H](O)[C@H](CO[C@H]1O[C@H](CO)[C@H](O)[C@H](O)[C@H]1O)NC(=O)NCCCCCCCC`, for which the outcome in the assay with Mus musculus [1] and with Mus musculus [2] was Active.
Consider `CCCCCCCCCCCCCCCCCCCCCCCCCC(=O)N[C@@H](CO[C@H]1C[C@H](CO)[C@H](O)[C@H](O)[C@H]1O)[C@H](O)[C@H](O)CCCCCCCCCCCCCC`, for which the result with Mus musculus [1] was Active.
Consider `CCCCCCCCCCCCCCCCCCCCCCCCC(F)(F)C(=O)N[C@@H](CO[C@H]1O[C@H](CO)[C@H](O)[C@H](O)[C@H]1O)[C@H](O)[C@H](O)CCCCCCCCCCCCCC`, for which the results for the Activity in the assay on Mus musculus [6] and with Mus musculus [7] were 50% and 100%, respectively.
`CCCCCCCCCCCCCCCCNC(=S)N[C@@H](CO[C@H]1O[C@H](CO)[C@H](O)[C@H](O)[C@H]1O)[C@H](O)[C@H](O)CCCCCCCCCCCCCC`: the result with Mus musculus [1] and in the assay on Mus musculus [2] was inactive.
For the compound `CCCCCCCCCCCCCC[C@@H](O)[C@@H](O)[C@H](CO[C@H]1O[C@H](CO)[C@H](O)[C@H](O)[C@H]1O)NC(=O)CCCCCc1ccccc1`, the outcome with Mus musculus [1] was inactive.
`CCCCCCCCCCCCCCCCCCCCCCCCNC(=O)N[C@@H](CO[C@H]1O[C@H](COC)[C@H](O)[C@H](O)[C@H]1O)[C@H](O)[C@H](O)CCCCCCCCCCCCCC`: the result with Mus musculus [1] and with Mus musculus [3] was Active.
`CCCCCCCCCCCCCCCCNC(=O)N[C@@H](CO[C@H]1O[C@H](CO)[C@H](O)[C@H](O)[C@H]1O)[C@H](O)[C@H](O)CCCCCCCCCCCCCC`: the outcome in the assay with Mus musculus [1] and with Mus musculus [2] was Active.
